# Test results: ChEMBL document CHEMBL1144022, “Synthesis and anti-HIV activity of 4'-substituted 4'-thiothymidines: a new entry based on nucleophilic substitution of the 4'-acetoxy group” (J Med Chem, 2008)
# Activity calls are given as the source filed them. No cut-off for these calls is given here.
# Legend:
# [1] = tested on: Human immunodeficiency virus 2; experiment: Antiviral activity against HIV2 in human M8166 cells assessed as virus-induced cytopathogenicity after 4 days by MTT assay; assay type: functional, organism-based; conditions: Human immunodeficiency virus 2, M8166, 96 h
# Summary of the method: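 M8166 cells (1 × 10⁵) were infected with HIV-2 at an MOI of 0.1 and cultured with various concentrations of compound for 4 days at 37 °C. Viability was read by MTT. The value is the concentration giving 50% protection against the viral cytopathic effect.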
# [2] = Cytotoxicity against human MT4 cells after 4 days by MTT assay; assay type: cell-based
# Summary of the method: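 Mock-infected MT-4 cells were run in parallel with the antiviral assay, with various concentrations of compound for 4 days at 37 °C. Viability was read by MTT. The value is the concentration that reduces viability by 50%.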
# [3] = Cytotoxicity against human M8166 cells after 4 days by MTT assay; assay type: cell-based
# [4] = tested on: Human immunodeficiency virus 1; experiment: Antiviral activity against HIV1 3B in human MT4 cells assessed as virus-induced cytopathogenicity after 4 days by MTT assay; assay type: functional, organism-based; conditions: Human immunodeficiency virus 1, 3B, MT4, 96 h
# Summary of the method: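 MT-4 cells (1 × 10⁵ cells/mL) were infected with HIV-1 IIIB at an MOI of 0.02 and cultured with various concentrations of compound for 4 days at 37 °C. Viable cells were counted by MTT. The value is the concentration giving 50% protection against the viral cytopathic effect.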
# [5] = tested on: Human immunodeficiency virus type 1 reverse transcriptase (Human immunodeficiency virus 1), Q72547 [M184V]; experiment: Activity at reverse transcriptase M184V mutant in HIV1 assessed as suppression of replication
SMILES,EC50 [1] [µM],CC50 at 96 h [2] [µM],CC50 at 96 h [3] [µM],EC50 [4] [µM],Activity [5]
Cc1cn([C@H]2C[C@H](O)[C@](CO)(N=[N+]=[N-])S2)c(=O)[nH]c1=O,0.024,40,> 10,0.02,
CO[C@]1(CO)S[C@@H](n2cc(C)c(=O)[nH]c2=O)C[C@@H]1O,1.2,> 100,> 100,> 4,
C=CC[C@]1(CO)S[C@@H](n2cc(C)c(=O)[nH]c2=O)C[C@@H]1O,> 100,> 100,> 100,> 100,
C#C[C@]1(CO)S[C@@H](n2cc(C)c(=O)[nH]c2=O)C[C@@H]1O,0.13,> 100,> 10,0.31,Active
Cc1cn([C@H]2C[C@H](O)[C@](CO)(Sc3ccccc3)S2)c(=O)[nH]c1=O,> 100,> 100,> 100,> 100,
Cc1cn([C@H]2C[C@H](O)[C@@](C#N)(CO)S2)c(=O)[nH]c1=O,0.023,> 100,> 10,0.037,Active
